Results filed as inconclusive are left out.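 Rule for the calls, unless noted: active = viability at or below 27.92% in each of two runs, the all-compound median minus 4 SD; inconclusive = no clear call, values can overlap the other calls; inactive = the rest.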
What was measured:
[1] = S. cerevisiae growth inhibition in permissive medium (OD615), pilot counter-assay for S. cerevisiae lifespan shortening project, permissive growth control (AID 705;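 active = growth inhibition above 25% in both replicates, a cutoff set 3 SD above the mean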); details: OD615, 24 h, at 10 µM, active compounds read high
Outline: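 System: engineered DeaD yeast; Medium: permissive raffinose/galactose medium; Compound dosing: 10 µM single dose, 0.25% DMSO; Incubation: 4 h cell pre-growth, 24 h exposure at 30 °C; Technique: OD at 615 nm; Evaluation: growth inhibition from lowered OD615 after 24 h.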

[2] = S. cerevisiae growth inhibition in restrictive medium, OD615, pilot screen, restrictive growth control, yeast lifespan reduction project (AID 706;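 active = growth inhibition above a set limit, 3 SD over mean compound inhibition, in both replicates, cut at about 43% in these data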;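 note: modified DeaD lifespan yeast strain shifted to restrictive glucose medium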); details: OD615, 48 h, at 10 µM, active compounds read high
Outline: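 Material: modified S. cerevisiae; buffer or medium: CSMM-D glucose medium; doses: one concentration, 10 µM final, 0.25% DMSO; incubation: 48 h compound exposure at 30 °C; detection: optical density at 615 nm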

[3] = doxorubicin toxicity protection in MRP-1 cells – H69AR cells, CellTiter-Glo, duplicate, MRP-1 activator project, pilot screen (AID 807;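 active = viability increase at or above a cutoff of the median across tested compounds plus 3 SD, cut at about 8.5% in these data, passing the limit was not always enough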;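 note: compound pretreatment 18-22 h then 72 h combined with doxorubicin; 0% = doxorubicin alone and 100% = vehicle without doxorubicin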); details: H69AR viability with doxorubicin, CellTiter-Glo luminescence; at 10 µM; active compounds read high
[4] = viability of HCT116 without oncogenic beta-catenin – human colon tumor cells, pilot screen (AID 823;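 active = cell viability at or below a set limit in both duplicate runs, the limit being the all-compound median minus 4 SD, cut at about 23% in these data, passing the limit was not always enough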;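 note: 0% = wells killed by 20 µM Hyamine and 100% = untreated DMSO cell wells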); details: HCT116 beta-catenin knockout viability, CellTiter-Glo, 60 h; at 10 µM; active compounds read low
[5] = viability of PTEN-null HCT116 cells – cell-based, HCT116 clonal line, CellTiter-Glo, pilot screen (AID 824); details: HCT116 PTEN-deleted viability, 60 h, at 10 µM, active compounds read low;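 note: 0% = 20 µM Hyamine control and 100% = vehicle cell control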
[6] = RAM pathway blockade in budding yeast – dse1pr::URA3 reporter, 5-FOA selection, pilot screen (AID 869;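 active = inhibition over a set limit, the all-compound mean plus 3 SD, in both replicate runs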;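 note: 0% = DMSO wells with no growth and 100% = 10 µM 1-NA-PP1 with full growth; RAM network block rescues cells from 5-FOA so hits raise OD615 growth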); details: S. cerevisiae dse1pr::URA3 5-FOA growth, OD615, 2 d; at 10 µM; active compounds read high; strain carries analog-sensitive mutant Cbk1 kinase
[7] = RAM signaling pathway blockade in yeast – S. cerevisiae, Pdr1DBD-CYC8 efflux-inhibited sensitized strain, primary screen (AID 1298;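 active = RAM network inhibition above 8.4% in each of two replicates, 3 SD over the compound average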;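 note: 0% = DMSO untreated cells without growth and 100% = 10 µM 1-NA-PP1 full growth; higher means more yeast growth rescued from 5-FOA killing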); details: S. cerevisiae cbk1-as DSE1-URA3 strain, 5-FOA growth OD615, 2 d; at 50 µM; active compounds read high

O=C(Cn1ncc2c1-c1ccccc1OC2)Nc1nc2ccccc2s1
inactive: growth inhibition [1] -6.12% | growth inhibition [2] 18.7% | viability increase [3] -6.71% | viability [4] 93.9% | viability [5] 84.5% | inhibition [6] 0.785% | RAM network inhibition [7] -2.15%

O=C(Cn1cc2c(n1)CCCC2)NC1CCCCCC1
inactive: growth inhibition [1] 4.4% | growth inhibition [2] 2.47% | viability increase [3] -1.14% | viability [4] 99.2% | viability [5] 93.6% | inhibition [6] 0.485% | RAM network inhibition [7] 2.95%

O=C(Nc1nc(-c2cc3ccccc3oc2=O)cs1)c1ccco1
inactive: growth inhibition [1] -17.5% | growth inhibition [2] -10.9% | viability increase [3] -1.98% | viability [4] 102% | viability [5] 100% | inhibition [6] 1.57% | RAM network inhibition [7] 3.32%

CCSC1=C(C#N)C(c2ccc(C)s2)CC(=O)N1 (configuration not stated)
inactive: growth inhibition [1] -16.1% | growth inhibition [2] -6.45% | viability increase [3] -0.29% | viability [4] 95.8% | viability [5] 94.1% | inhibition [6] 0.425% | RAM network inhibition [7] 0.57%

Cc1ccc(S(=O)(=O)N=C2SCCCS2)cc1
inactive: growth inhibition [1] -3.74% | growth inhibition [2] 6.67% | viability increase [3] -2.68% | viability [4] 99.2% | viability [5] 99.5% | inhibition [6] 1.31% | RAM network inhibition [7] 2.39%

Brc1cccc(-c2nnc3sc(CNC4CCCC4)cn23)c1
inactive: growth inhibition [1] -6.88% | growth inhibition [2] 5.62% | viability increase [3] -0.97% | viability [4] 95.7% | viability [5] 89.6% | inhibition [6] 1.56% | RAM network inhibition [7] 3.26%

O=C(NC1CSC/C1=N\O)c1ccccc1 (configuration not stated)
inactive: growth inhibition [1] -9.51% | growth inhibition [2] -1.84% | viability increase [3] -2.52% | viability [4] 103% | viability [5] 101% | inhibition [6] 1.17% | RAM network inhibition [7] 1.84%

Cc1c(C(=O)NCc2ccc3c(c2)OCO3)oc2ccc(S(=O)(=O)N3CCCCCC3)cc12
inactive: growth inhibition [1] -14% | growth inhibition [2] -7.72% | viability increase [3] -1.19% | viability [4] 77.5% | viability [5] 77.3% | inhibition [6] 1.82% | RAM network inhibition [7] 10.9%

O=C(Nc1sc2c(c1C(=O)O)CCCCC2)c1ccco1
inactive: growth inhibition [1] -3.7% | growth inhibition [2] -9.4% | viability increase [3] -1.32% | viability [4] 88.7% | viability [5] 78.5% | inhibition [6] -0.91% | RAM network inhibition [7] -1.46%

CCCCn1ccc(=O)c2c(C(F)(F)F)nccc21
inactive: growth inhibition [1] -6.65% | growth inhibition [2] -11.4% | viability increase [3] -3.12% | viability [4] 87.8% | viability [5] 84.4% | inhibition [6] 1.19% | RAM network inhibition [7] -0.41%

O=C1C2CCCN2C(c2ccc(F)c(F)c2)N1c1cccc(Cl)c1 (configuration not stated)
inactive: growth inhibition [1] 3.17% | growth inhibition [2] -1.67% | viability increase [3] -0.86% | viability [4] 101% | viability [5] 100% | inhibition [6] 0.745% | RAM network inhibition [7] 5.42%

Cc1ccc(C)c(SCC(=O)OCC(=O)Nc2ccc(S(=O)(=O)N3CCOCC3)cc2)c1
inactive: growth inhibition [1] -20.4% | growth inhibition [2] -17.7% | viability increase [3] -1.73% | viability [4] 97.8% | viability [5] 92.9% | inhibition [6] 1.02% | RAM network inhibition [7] 5.86%

CC(C)(C)n1nc2c(c1NC(=O)Cc1ccc(F)cc1)CSC2
inactive: growth inhibition [1] 1.52% | growth inhibition [2] -7.53% | viability increase [3] -0.87% | viability [4] 94% | viability [5] 88.2% | inhibition [6] 2.36% | RAM network inhibition [7] 5.41%

COC(=O)c1ccc(-n2nnnc2SCC(=O)N2CCCCC2)cc1
inactive: growth inhibition [1] -8.57% | growth inhibition [2] -21.9% | viability increase [3] -3% | viability [4] 85.8% | viability [5] 86.1% | inhibition [6] 0.045% | RAM network inhibition [7] 1.64%

CCC(C)NC(=O)C1CCN(C(=O)c2ccccc2)CC1 (configuration not stated)
inactive: growth inhibition [1] -3.49% | growth inhibition [2] -5.37% | viability increase [3] 0.74% | viability [4] 102% | viability [5] 98.2% | inhibition [6] 1.18% | RAM network inhibition [7] 1.87%

CC(C)CC(NS(=O)(=O)c1ccc2c(c1)oc(=O)n2C)C(=O)NC1CCCc2ccccc21 (configuration not stated)
inactive: growth inhibition [1] 0.005% | growth inhibition [2] -5.15% | viability increase [3] -6.23% | viability [4] 76.8% | viability [5] 71.8% | inhibition [6] 1.38% | RAM network inhibition [7] 6.99%

CC1CCN(CC(O)COc2ccc(F)cc2)CC1 (configuration not stated)
inactive: growth inhibition [1] -19.2% | growth inhibition [2] -16.5% | viability increase [3] -0.7% | viability [4] 96.4% | viability [5] 99.5% | inhibition [6] 0.515% | RAM network inhibition [7] 2.56%

O=C(C1CCN(S(=O)(=O)c2cccc3cccnc23)CC1)N1CCn2c1nc1ccccc12
inactive: growth inhibition [1] -1.95% | growth inhibition [2] -3.35% | viability increase [3] -1.86% | viability [4] 87.7% | viability [5] 83.2% | inhibition [6] 2.52% | RAM network inhibition [7] -1.55%

COc1ccc(NC(=O)Cc2nc3ccccc3[nH]2)cc1
inactive: growth inhibition [1] 0.43% | growth inhibition [2] 6.96% | viability increase [3] -1.06% | viability [4] 58.9% | viability [5] 92.5% | inhibition [6] 0.695% | RAM network inhibition [7] -1.49%

O=C(NCc1ccco1)c1nnc(Cc2ccc(F)cc2)o1
inactive: growth inhibition [1] -18.4% | growth inhibition [2] -12.9% | viability increase [3] -0.65% | viability [4] 105% | viability [5] 89.5% | inhibition [6] 1.21% | RAM network inhibition [7] 4.79%

O=C1CSC(c2nn(-c3ccccc3)cc2-c2cc3ccccc3oc2=O)N1Cc1ccco1 (configuration not stated)
inactive: growth inhibition [1] -1.13% | growth inhibition [2] 1.33% | viability increase [3] -4.75% | viability [4] 77.4% | viability [5] 76.9% | inhibition [6] 2.16% | RAM network inhibition [7] 2.95%

COc1cccc(N2CCN(C(=O)C3CCCN(S(=O)(=O)c4cnc[nH]4)C3)CC2)c1 (configuration not stated)
inactive: growth inhibition [1] 11.1% | growth inhibition [2] 8.66% | viability increase [3] 0.99% | viability [4] 97% | viability [5] 93% | inhibition [6] -0.27% | RAM network inhibition [7] -0.88%

COc1ccc2ccccc2c1C1CC(=O)N2CN(C3CCCCC3)CSC2=C1C#N (configuration not stated)
inactive: growth inhibition [1] 2.87% | growth inhibition [2] 25.4% | viability increase [3] -4.9% | viability [4] 81.3% | viability [5] 76.4% | inhibition [6] 2.05% | RAM network inhibition [7] 4.86%

Cn1c(CSc2nc3ccccc3s2)n[nH]c1=S
inactive: growth inhibition [1] -6.41% | growth inhibition [2] 1.9% | viability increase [3] -3.16% | viability [4] 96.9% | viability [5] 94.6% | inhibition [6] 0.23% | RAM network inhibition [7] 0.95%

Cc1cc(C)c2c(CC(=O)O)coc2c1
inactive: growth inhibition [1] -5.72% | growth inhibition [2] 10.2% | viability increase [3] 0.24% | viability [4] 93.9% | viability [5] 105% | inhibition [6] 2.03% | RAM network inhibition [7] 0.98%

CCC(C)NC(=O)CS(=O)Cc1nc(-c2ccccc2C)oc1C (configuration not stated)
inactive: growth inhibition [1] 1.69% | growth inhibition [2] 12.7% | viability increase [3] -2.38% | viability [4] 96.1% | viability [5] 95.2% | inhibition [6] 1.9% | RAM network inhibition [7] 9.39%

CCC(CC)c1nnc(NC(=O)c2c(-c3ccccc3)noc2C)s1
inactive: growth inhibition [1] -10.7% | growth inhibition [2] 3.94% | viability increase [3] -1.44% | viability [4] 90.2% | viability [5] 93.9% | inhibition [6] 0.27% | RAM network inhibition [7] 2.57%

CCOc1cc(-c2cc(N)n[nH]2)cc(OCC)c1OCC
inactive: growth inhibition [1] -14.5% | growth inhibition [2] -8.22% | viability increase [3] -2.48% | viability [4] 104% | viability [5] 91.5% | inhibition [6] 0.37% | RAM network inhibition [7] 0.35%

Cc1ccc(Cn2c(Sc3nnc(C)s3)nc3c2c(=O)[nH]c(=O)n3C)cc1
inactive: growth inhibition [1] -1.77% | growth inhibition [2] -4.4% | viability increase [3] -2.58% | viability [4] 85.8% | viability [5] 78.6% | inhibition [6] 2.5% | RAM network inhibition [7] 1.84%

O=C(O)COc1ccc2c(c1)OCCO2
inactive: growth inhibition [1] -7.81% | growth inhibition [2] -2.33% | viability increase [3] 0.55% | viability [4] 99.2% | viability [5] 107% | inhibition [6] 1.04% | RAM network inhibition [7] -0.47%

COc1cccc(NC(=O)CSc2nnc(Cn3c(=O)sc4ccccc43)n2C)c1
inactive: growth inhibition [1] 1.18% | growth inhibition [2] 18.9% | viability increase [3] -2.91% | viability [4] 102% | viability [5] 104% | inhibition [6] 2.37% | RAM network inhibition [7] 4.95%

Clc1ccc(NCn2cncn2)nc1
inactive: growth inhibition [1] 12.6% | growth inhibition [2] 7.94% | viability increase [3] -1.55% | viability [4] 96.5% | viability [5] 93.5% | inhibition [6] 2.67% | RAM network inhibition [7] 3.18%

O=C(Nc1ccc(Oc2ccccc2)cc1)c1cnc2n(c1=O)CCS2
inactive: growth inhibition [1] -16.5% | growth inhibition [2] -12.6% | viability increase [3] 5.46% | viability [4] 68.8% | viability [5] 65.9% | inhibition [6] 3.62% | RAM network inhibition [7] 8.2%

CCOC(=O)C1CCCN(C(=O)c2ccco2)C1 (configuration not stated)
inactive: growth inhibition [1] -11.6% | growth inhibition [2] -12.6% | viability increase [3] -3.01% | viability [4] 93.7% | viability [5] 102% | inhibition [6] 2.3% | RAM network inhibition [7] 0.62%

COc1ccc2nc(NC(=O)C3COc4ccccc4O3)sc2c1 (configuration not stated)
inactive: growth inhibition [1] -5.73% | growth inhibition [2] -9.21% | viability increase [3] 2.25% | viability [4] 100% | viability [5] 91.7% | inhibition [6] 2.08% | RAM network inhibition [7] 2.86%

CCn1c(C(C)NC(=O)c2cccs2)nc2ccccc21 (configuration not stated)
inactive: growth inhibition [1] -1.68% | growth inhibition [2] -9.03% | viability increase [3] -1.68% | viability [4] 103% | viability [5] 91.9% | inhibition [6] 1.33% | RAM network inhibition [7] 6.3%
